Among the data in ChEMBL document CHEMBL1156100, “Design and synthesis of a simplified inhibitor for XIAP-BIR3 domain” (Bioorg Med Chem Lett, 2009) are Activity and Ki values, retold here.

Activity calls are given as the source filed them. The calls are words filed in the database; no cut-off is given here.

In one experiment the target is T1, E3 ubiquitin-protein ligase XIAP (Homo sapiens, UniProt P98170). In words: Inhibition of XIAP BIR3 domain at 100 uM by competitive fluorescence polarization binding assay. On the technique in general: In fluorescence polarisation assays a small probe gives low polarisation when free and higher when bound to something large.
T1 sequence (P98170 whole entry, the tested form may be a part): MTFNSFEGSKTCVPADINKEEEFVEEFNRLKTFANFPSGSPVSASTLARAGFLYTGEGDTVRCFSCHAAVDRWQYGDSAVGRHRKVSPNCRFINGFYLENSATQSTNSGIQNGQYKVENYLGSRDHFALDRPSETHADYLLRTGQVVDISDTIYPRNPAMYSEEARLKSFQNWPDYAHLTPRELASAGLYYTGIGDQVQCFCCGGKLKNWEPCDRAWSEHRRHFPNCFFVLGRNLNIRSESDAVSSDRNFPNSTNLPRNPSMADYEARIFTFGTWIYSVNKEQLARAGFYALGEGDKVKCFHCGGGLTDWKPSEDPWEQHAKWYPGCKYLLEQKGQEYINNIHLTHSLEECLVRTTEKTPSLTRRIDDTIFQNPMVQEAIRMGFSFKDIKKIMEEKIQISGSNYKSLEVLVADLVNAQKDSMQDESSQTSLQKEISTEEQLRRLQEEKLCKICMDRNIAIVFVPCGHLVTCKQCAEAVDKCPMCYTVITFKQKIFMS
As for `CN[C@@H](C)C(=O)Nc1nc2c(s1)CCCCC2C(=O)NC1CCCc2ccccc21` (stereo partly drawn), the outcome was inactive.
Turning to `CN[C@@H](C)C(=O)Nc1nc2c(s1)CCCCC2C(=O)NC(c1ccccc1)c1ccccc1` (stereo partly drawn), the outcome was inactive.
Take `C[C@H](N)C(=O)Nc1nc2c(s1)CCCCC2C(=O)NC(c1ccccc1)c1ccccc1` (stereo partly drawn): the result was inactive.
On the same count and under the same terms, for `C[C@H](N)C(=O)Nc1nc2c(s1)CCCCC2C(=O)NCc1ccccc1` (stereo partly drawn) the value was “inactive”; for `CN[C@@H](C)C(=O)Nc1nc2c(s1)CCCCC2C(=O)NCc1ccccc1` (stereo partly drawn), “inactive”; for `C[C@H](N)C(=O)Nc1nc2c(s1)CCCCC2C(=O)NC1CCCc2ccccc21` (stereo partly drawn), “inactive”.

A further experiment has as its target T1, E3 ubiquitin-protein ligase XIAP. In words: Inhibition of XIAP BIR3 domain at 10 to 100 uM by competitive fluorescence polarization binding assay.
With `CN[C@@H](C)C(=O)Nc1nc2c(s1)CCC2C(=O)NC(c1ccccc1)c1ccccc1` (stereo partly drawn), the result was Active.
The same measure, in the same setting: for `CN[C@@H](C)C(=O)Nc1nc2c(s1)CCC2C(=O)NC1CCCc2ccccc21` (mixture of isomers) the value was “Active”; for `C[C@H](N)C(=O)Nc1nc2c(s1)CCC2C(=O)NC1CCCc2ccccc21` (stereo partly drawn), “Active”.
Same read-out and setting: for `C[C@H](N)C(=O)Nc1nc2c(s1)CCC2C(=O)NC(c1ccccc1)c1ccccc1` (stereo partly drawn) the value was “Active”; for `CN[C@@H](C)C(=O)Nc1nc2c(s1)CCC2C(=O)NCc1ccccc1` (stereo partly drawn), “Active”.
Same read-out and setting: the entry for `C[C@H](N)C(=O)Nc1nc2c(s1)CCC2C(=O)NCc1ccccc1` (stereo partly drawn) is “Active”.

The target is the same in another experiment. Kind of experiment: Inhibition of XIAP BIR3 domain by competitive fluorescence polarization binding assay. The method, boiled down:
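Competitive fluorescence polarization displacement assay using the XIAP BIR3 domain, with BV6 run in parallel as the reference compound. Binding affinity is expressed as Ki.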
In the case of `CN[C@@H](C)C(=O)Nc1nc2c(s1)CC[C@H]2C(=O)N[C@@H]1CCCc2ccccc21`, the Ki (as a rule, the equilibrium dissociation constant of an inhibitor or competing ligand from its target) is 5.58 µM. This lies in the single-digit micromolar range.
Same read-out and setting: the figure for `CN[C@@H](C)C(=O)Nc1nc2c(s1)CCC2C(=O)NC1CCCc2ccccc21` (mixture of isomers) is 37 µM.

Another experiment has the same target. Kind of experiment: Inhibition of XIAP BIR3 domain at 10 to 100 uM by competitive fluorescence polarization binding assay relative to 1 uM BV6 control.
On to `CN[C@@H](C)C(=O)Nc1nc2c(s1)CC[C@H]2C(=O)N[C@H]1CCCc2ccccc21`, for which the result was inactive.
With `CN[C@@H](C)C(=O)Nc1nc2c(s1)CC[C@H]2C(=O)N[C@@H]1CCCc2ccccc21`, the outcome was Active.
For `CN[C@@H](C)C(=O)Nc1nc2c(s1)CCC2C(=O)NC1CCCc2ccccc21` (mixture of isomers), the outcome was inactive.
Regarding `CN[C@@H](C)C(=O)Nc1nc2c(s1)CC[C@@H]2C(=O)NC1CCCc2ccccc21` (mixture of isomers), the outcome was inactive.
